Data taken from ChEMBL document CHEMBL1909630, “Azaxanthene based selective glucocorticoid receptor modulators: design, synthesis, and pharmacological evaluation of (S)-4-(5-(1-((1,3,4-thiadiazol-2-yl)amino)-2-methyl-1-oxopropan-2-yl)-5H-chromeno[2,3-b]pyridin-2-yl)-2-fluoro-N,N-dimethylbenzamide (BMS-776532) and its methylene homologue …” (J Med Chem, 2011).

Columns and labels:
Glucocorticoid receptor [1] = molecular target: T1, Glucocorticoid receptor (Homo sapiens, UniProt P04150); assay: Displacement of GS-red from glucocorticoid receptor by fluorescence polarization assay
T1 sequence (P04150 whole entry): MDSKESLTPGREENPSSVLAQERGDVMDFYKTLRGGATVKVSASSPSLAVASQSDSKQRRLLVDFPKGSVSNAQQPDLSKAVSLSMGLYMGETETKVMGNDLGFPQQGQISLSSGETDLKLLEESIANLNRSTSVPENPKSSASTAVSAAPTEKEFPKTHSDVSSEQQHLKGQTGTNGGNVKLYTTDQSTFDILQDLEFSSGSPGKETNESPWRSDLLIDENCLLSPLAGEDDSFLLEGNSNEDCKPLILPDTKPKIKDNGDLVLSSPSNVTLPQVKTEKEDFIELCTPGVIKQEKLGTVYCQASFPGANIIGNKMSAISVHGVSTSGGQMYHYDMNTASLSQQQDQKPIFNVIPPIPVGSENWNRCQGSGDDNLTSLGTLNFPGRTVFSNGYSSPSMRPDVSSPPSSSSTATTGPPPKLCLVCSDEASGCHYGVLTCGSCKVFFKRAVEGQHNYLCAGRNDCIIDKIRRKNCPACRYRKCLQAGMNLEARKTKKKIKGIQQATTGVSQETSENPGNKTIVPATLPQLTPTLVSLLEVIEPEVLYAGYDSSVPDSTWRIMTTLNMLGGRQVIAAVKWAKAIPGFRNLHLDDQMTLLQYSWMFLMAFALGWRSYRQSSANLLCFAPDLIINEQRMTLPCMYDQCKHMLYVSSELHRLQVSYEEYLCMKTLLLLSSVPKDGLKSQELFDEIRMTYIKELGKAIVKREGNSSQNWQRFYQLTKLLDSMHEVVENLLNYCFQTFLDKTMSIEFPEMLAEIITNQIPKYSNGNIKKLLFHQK

Progesterone receptor = molecular target: T2, Progesterone receptor (Homo sapiens, UniProt P06401); assay: Displacement of fluorescently labeled ligand from progesterone receptor by fluorescence polarization assay
T2 sequence (P06401 whole entry): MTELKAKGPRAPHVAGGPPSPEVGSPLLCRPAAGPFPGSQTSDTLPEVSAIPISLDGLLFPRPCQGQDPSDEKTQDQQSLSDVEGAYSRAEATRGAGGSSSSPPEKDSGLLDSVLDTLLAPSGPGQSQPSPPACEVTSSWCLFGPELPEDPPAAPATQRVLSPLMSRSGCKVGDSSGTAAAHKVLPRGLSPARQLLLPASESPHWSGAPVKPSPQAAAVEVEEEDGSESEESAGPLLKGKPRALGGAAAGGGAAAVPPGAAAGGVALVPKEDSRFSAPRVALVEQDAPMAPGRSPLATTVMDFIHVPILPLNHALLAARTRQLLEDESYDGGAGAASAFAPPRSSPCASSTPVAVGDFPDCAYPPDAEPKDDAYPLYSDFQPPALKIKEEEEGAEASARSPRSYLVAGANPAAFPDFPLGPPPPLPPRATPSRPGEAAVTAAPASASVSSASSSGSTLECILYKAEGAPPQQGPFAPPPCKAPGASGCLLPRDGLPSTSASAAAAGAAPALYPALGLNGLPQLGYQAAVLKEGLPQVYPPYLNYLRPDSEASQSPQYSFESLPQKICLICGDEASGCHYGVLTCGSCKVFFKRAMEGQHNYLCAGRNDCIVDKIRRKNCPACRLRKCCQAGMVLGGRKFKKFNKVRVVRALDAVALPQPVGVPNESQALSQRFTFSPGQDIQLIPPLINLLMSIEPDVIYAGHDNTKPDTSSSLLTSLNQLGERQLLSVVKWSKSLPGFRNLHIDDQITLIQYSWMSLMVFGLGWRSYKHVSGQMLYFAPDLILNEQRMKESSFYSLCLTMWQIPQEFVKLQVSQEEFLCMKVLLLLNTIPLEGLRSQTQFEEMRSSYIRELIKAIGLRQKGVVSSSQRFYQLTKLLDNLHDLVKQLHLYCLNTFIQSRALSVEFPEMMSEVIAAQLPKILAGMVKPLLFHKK

Glucocorticoid receptor [2] = molecular target: T1, Glucocorticoid receptor; assay: Transrepression activity at glucocorticoid receptor alpha in phorbol myristate acetate-stimulated human A549 cells assessed as inhibition of AP1 response element by luciferase reporter gene assay; type: cell-based
Glucocorticoid receptor [3] = molecular target: T1, Glucocorticoid receptor; assay: Transactivation activity at GR-alpha in human NP1 Hela cells assessed as induction of GAL4-DBD after 20 hrs by luciferase reporter gene assay; type: cell-based
Glucocorticoid receptor [4] = molecular target: T1, Glucocorticoid receptor; assay: Transactivation activity at glucocorticoid receptor alpha human 13D3/Huh7 cells assessed as induction of TAT activity after 4 hrs by spectrophotometry; type: cell-based, Huh-7
Glucocorticoid receptor [5] = molecular target: T1, Glucocorticoid receptor; assay: Transactivation activity at GR-alpha in human NP1 Hela cells assessed as inhibition of GAL4-DBD after 20 hrs by luciferase reporter gene assay; type: cell-based
Androgen receptor = molecular target: T3, Androgen receptor (Homo sapiens, UniProt P10275); assay: Displacement of fluorescently labeled ligand from androgen receptor by fluorescence polarization assay
T3 sequence (P10275 whole entry): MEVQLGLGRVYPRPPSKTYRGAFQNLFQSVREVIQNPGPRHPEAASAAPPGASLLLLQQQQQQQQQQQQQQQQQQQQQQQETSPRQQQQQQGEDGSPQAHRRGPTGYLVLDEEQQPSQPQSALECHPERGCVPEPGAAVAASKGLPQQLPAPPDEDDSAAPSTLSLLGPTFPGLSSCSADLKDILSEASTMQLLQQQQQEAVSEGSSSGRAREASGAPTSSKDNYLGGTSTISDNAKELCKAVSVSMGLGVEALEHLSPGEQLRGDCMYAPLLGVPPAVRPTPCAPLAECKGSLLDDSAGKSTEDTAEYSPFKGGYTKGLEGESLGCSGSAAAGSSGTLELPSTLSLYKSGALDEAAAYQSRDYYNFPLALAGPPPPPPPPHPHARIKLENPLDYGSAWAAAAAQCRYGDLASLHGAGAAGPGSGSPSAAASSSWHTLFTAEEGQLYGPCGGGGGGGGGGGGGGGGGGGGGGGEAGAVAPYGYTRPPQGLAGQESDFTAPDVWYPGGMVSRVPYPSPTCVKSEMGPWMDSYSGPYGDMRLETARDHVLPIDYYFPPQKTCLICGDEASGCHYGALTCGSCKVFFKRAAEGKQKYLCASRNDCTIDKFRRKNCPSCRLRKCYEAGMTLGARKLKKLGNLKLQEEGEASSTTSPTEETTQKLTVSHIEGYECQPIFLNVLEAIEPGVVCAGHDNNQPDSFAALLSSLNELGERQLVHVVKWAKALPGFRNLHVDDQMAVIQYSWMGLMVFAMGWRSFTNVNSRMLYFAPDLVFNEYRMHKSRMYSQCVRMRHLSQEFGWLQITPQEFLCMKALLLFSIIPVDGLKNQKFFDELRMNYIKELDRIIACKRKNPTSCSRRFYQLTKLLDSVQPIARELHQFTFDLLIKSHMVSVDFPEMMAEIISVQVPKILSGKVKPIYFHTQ
Outline: (§1)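 Binding was measured by fluorescence polarization competition between compound and a fluorescent ligand for full-length receptor or ligand-binding domain. Values are means of at least two experiments.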

Glucocorticoid receptor [6] = molecular target: T1, Glucocorticoid receptor; assay: Transrepression activity at glucocorticoid receptor alpha in IL-1beta-stimulated human A549 cells assessed as inhibition of NFkappaB-dependent E-selectin transcription by luciferase reporter gene assay; type: cell-based
Estrogen receptor = molecular target: T4, Estrogen receptor (Homo sapiens, UniProt P03372); assay: Displacement of fluorescently labeled ligand from ERalpha receptor by fluorescence polarization assay; outline: as §1
T4 sequence (P03372 whole entry): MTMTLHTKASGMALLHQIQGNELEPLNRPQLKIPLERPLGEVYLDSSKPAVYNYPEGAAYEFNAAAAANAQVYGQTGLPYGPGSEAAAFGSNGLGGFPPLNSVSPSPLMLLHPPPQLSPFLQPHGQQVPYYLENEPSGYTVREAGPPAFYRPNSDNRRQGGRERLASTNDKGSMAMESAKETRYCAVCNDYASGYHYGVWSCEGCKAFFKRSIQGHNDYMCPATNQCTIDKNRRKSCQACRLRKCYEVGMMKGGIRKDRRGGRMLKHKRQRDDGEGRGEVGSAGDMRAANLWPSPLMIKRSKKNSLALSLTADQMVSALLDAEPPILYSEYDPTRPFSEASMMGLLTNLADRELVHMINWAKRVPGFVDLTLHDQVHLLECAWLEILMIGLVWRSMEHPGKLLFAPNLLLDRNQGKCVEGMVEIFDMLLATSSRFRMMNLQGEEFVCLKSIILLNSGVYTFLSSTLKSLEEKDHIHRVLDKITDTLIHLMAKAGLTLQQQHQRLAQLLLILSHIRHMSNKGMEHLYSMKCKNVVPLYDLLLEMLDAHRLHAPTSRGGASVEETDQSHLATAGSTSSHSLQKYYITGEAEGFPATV

[7] = molecular target: T5, Mineralocorticoid receptor (Homo sapiens, UniProt P08235); assay: Agonist activity at human mineralocorticoid receptor expressed in human A549 cells by fluorescence polarization assay; type: functional, cell-based
T5 sequence (P08235 whole entry): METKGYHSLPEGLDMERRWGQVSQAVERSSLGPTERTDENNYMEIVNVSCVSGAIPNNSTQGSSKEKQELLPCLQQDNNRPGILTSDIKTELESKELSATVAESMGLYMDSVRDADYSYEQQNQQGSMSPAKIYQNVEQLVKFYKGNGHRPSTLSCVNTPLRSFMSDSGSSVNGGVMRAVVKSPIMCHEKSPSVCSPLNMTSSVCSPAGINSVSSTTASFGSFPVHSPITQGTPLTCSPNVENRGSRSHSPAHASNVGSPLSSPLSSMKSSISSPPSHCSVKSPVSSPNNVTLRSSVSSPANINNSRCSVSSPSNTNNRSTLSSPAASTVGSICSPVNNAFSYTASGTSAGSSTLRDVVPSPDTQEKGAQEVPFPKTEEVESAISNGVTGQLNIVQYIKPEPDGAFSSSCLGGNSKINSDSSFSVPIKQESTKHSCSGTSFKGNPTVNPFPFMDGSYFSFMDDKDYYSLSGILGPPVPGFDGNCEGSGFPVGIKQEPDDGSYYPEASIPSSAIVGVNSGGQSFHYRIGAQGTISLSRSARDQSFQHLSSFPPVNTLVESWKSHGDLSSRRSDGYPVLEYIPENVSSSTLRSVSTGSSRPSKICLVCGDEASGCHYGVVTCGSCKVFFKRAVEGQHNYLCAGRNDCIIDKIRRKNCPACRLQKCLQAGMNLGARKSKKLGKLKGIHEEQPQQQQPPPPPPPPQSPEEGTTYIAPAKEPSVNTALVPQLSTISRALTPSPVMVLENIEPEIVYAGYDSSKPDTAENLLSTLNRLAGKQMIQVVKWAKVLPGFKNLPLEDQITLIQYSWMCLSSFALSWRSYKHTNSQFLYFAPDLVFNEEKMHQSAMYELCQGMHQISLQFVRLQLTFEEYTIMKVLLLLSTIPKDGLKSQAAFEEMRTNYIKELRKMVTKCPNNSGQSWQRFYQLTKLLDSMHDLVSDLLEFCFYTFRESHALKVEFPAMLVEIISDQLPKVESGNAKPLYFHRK

Blood [8] = assay: Antiinflammatory activity in human whole blood assessed as inhibition of LPS-induced TNFalpha production after overnight incubation by ELISA; type: functional, tissue-based
Outline: (§2)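 Whole blood from two donors per experiment was collected into ACD-A. Compounds were added and the blood was incubated about 20 h at 37 °C under 5% CO2. Blood was then stimulated for 5 h with LPS (final 100 ng/mL, for TNFα) or IL-1β (final 10 ng/mL, for IL-8). Plasma TNFα or IL-8 was measured by ELISA. Efficacy was expressed as % of dexamethasone, and values are means of at least two experiments.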

Blood [9] = assay: Antiinflammatory activity in human whole blood assessed as inhibition of LPS-induced TNFalpha production after overnight incubation by ELISA relative to Dexamethasone; type: functional; outline: as §2
Blood [10] = assay: Antiinflammatory activity in human whole blood assessed as inhibition of TNF-alpha-induced IL-8 production after overnight incubation by ELISA; type: functional, tissue-based
Blood [11] = assay: Antiinflammatory activity in human whole blood assessed as inhibition of TNF-alpha-induced IL-8 production after overnight incubation by ELISA relative to dexamethasone; type: functional
Blood [12] = assay: Antiinflammatory activity in human whole blood assessed as inhibition of IL-1beta-induced IL-8 production after overnight incubation by ELISA; type: functional, tissue-based; outline: as §2
Blood [13] = assay: Antiinflammatory activity in human whole blood assessed as inhibition of IL-1beta-induced IL-8 production after overnight incubation by ELISA relative to Dexamethasone; type: functional; outline: as §2

Structure (SMILES)	Ki (Glucocorticoid receptor [1]) [µM]	Ki (Progesterone receptor) [µM]	EC50 (Glucocorticoid receptor [2]) [µM]	EC50 (Glucocorticoid receptor [3]) [µM]	EC50 (Glucocorticoid receptor [4]) [µM]	EC50 (Glucocorticoid receptor [5]) [µM]	Ki (Androgen receptor) [µM]	EC50 (Glucocorticoid receptor [6]) [µM]	Ki (Estrogen receptor) [µM]	EC50 [7] [µM]	EC50 (Blood [8]) [µM]	Imax (Blood [9]) [%]	EC50 (Blood [10]) [µM]	Imax (Blood [11]) [%]	EC50 (Blood [12]) [µM]	Imax (Blood [13]) [%]
CC(C)Oc1ccc(-c2ccc3c(n2)Oc2ccccc2[C@H]3C(C)(C)C(=O)Nc2nncs2)cc1	0.0016	0.31	0.0181	0.135	0.107	0.077										
CCCc1ccc(-c2ccc3c(n2)Oc2ccccc2[C@H]3C(C)(C)C(=O)Nc2nncs2)cc1	0.0024	0.285	0.0151	0.126	0.823	0.036	> 5	0.0297								
CN(C)C(=O)c1ccc(-c2ccc3c(n2)Oc2ccccc2[C@@H]3C(C)(C)C(=O)Nc2nncs2)cc1	0.00174	1.23	0.0122	0.089	0.0227	0.0427		0.0046	> 75	> 5						
CC(C)Oc1ccc(-c2ccc3c(n2)Oc2ccccc2[C@@H]3C(C)(C)C(=O)Nc2nncs2)cc1F	0.0039		0.047	0.496	0.876	0.162		0.073			> 5	49	> 20	12	> 20	7
CC(C)(C(=O)Nc1nncs1)[C@H]1c2ccccc2Oc2nc(-c3ccc(C(=O)N4CCOCC4)c(F)c3)ccc21	0.0027		0.0117	0.0789	0.093	0.0344		0.0117			0.469	88	0.382	84	0.789	92
